# Results collected from several papers.
# Target: Tyrosine-protein kinase Srms (SRMS, Homo sapiens, UniProt Q9H3Y6)
SMILES,test,conditions,quantity,value
O=C(Nc1ccc(Oc2ccc(F)cc2)cc1)N1CCc2ncccc2[C@H]1c1ccc(F)cc1,"cell-free assay, competition with immobilised ligand",1 µM,remaining binding,94%
Nc1ncnc2occ(-c3ccc(NC(=O)Nc4cc(C(F)(F)F)ccc4F)cc3)c12,"cell-free assay, inhibitor",20 µM,remaining signal,0.8%
C[C@H](c1ccc(F)cc1)N(Cc1cccc(C(=O)O)c1)C(=O)c1cnc2ccccc2c1,"cell-free assay, competition with immobilised ligand",1 µM,remaining binding,100%
O=C(Nc1cnn(-c2csc(C(=O)NC3COC3)c2)c1)Nc1ccccc1Cl,"enzyme activity, inhibitor",5 µM,remaining activity,99.8%
O=C1Nc2ccc(Cl)cc2C1=Cc1cc(Cl)c(O)c(Cl)c1,cell-free assay,0.5 µM,remaining signal,86.3%
CNCc1ccccc1-c1csc([C@H](C)Nc2nc(C)nc3cc(OC)c(OC)cc23)c1,"cell-free assay, competition with immobilised ligand",1 µM,remaining binding,88%
CC/C(=N\NC(=O)NCc1cccc(O)c1)c1ccc(O)c(C)c1O,"enzyme activity, inhibitor",0.1 µM,inhibition,1.1%
CC(C)(C)c1nc(-c2cccc(NS(=O)(=O)c3c(F)cccc3F)c2F)c(-c2ccnc(N)n2)s1,"enzyme activity, inhibitor, radiometric",1 µM,remaining activity,10%
O=C(Nc1cnn(-c2csc(C(=O)NC3COC3)c2)c1)Nc1c(F)cccc1Cl,"enzyme activity, inhibitor",5 µM,remaining activity,105%
COc1cc2ncnc(Nc3ccc(Oc4ccccc4)cc3C)c2cc1OC,"enzyme activity, inhibitor",1 µM,inhibition,84%
O=C(NC[C@@H]1[C@H]2CN(C(=O)OCc3cc(C(F)(F)F)cc(C(F)(F)F)c3)C[C@@H]12)c1ccc2[nH]nnc2c1,"cell-free assay, competition with immobilised ligand",1 µM,remaining binding,83%
O=C1NC(=O)c2cc(Nc3ccc(F)cc3)c(Nc3ccc(F)cc3)cc21,cell-free assay,0.5 µM,remaining signal,95.5%
